Measured values from the array DNA melting data of Ke et al. (doi:10.1101/2024.01.08.574731).

Key:
[1] = folding enthalpy; higher = less favourable; fluorescence melt of hairpins on a sequencing array, two-state fit; settings: sodium 0.088 M
Procedure, shortened: (§1)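 Melting temperature and folding enthalpy were derived from bootstrapped two-state fits. The fitted temperatures were raised by 9.35 °C to agree with UV melts, and four replicates were combined by inverse variance. The underlying data were Cy3 fluorescence images of library hairpins, with annealed Cy3 and quencher oligos, on a sequenced MiSeq flow cell in 50 mM Na-HEPES pH 8.0, 25 mM NaCl, taken in 2.5 °C steps up to 60 °C, normalised to pre-quench Cy3 and to control constructs.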

[2] = melting temperature; fluorescence melt of hairpins on a sequencing array, two-state fit, raised by 9.35 °C to match UV melts; settings: sodium 0.088 M
Procedure, shortened: as §1

Row | Sequence | folding enthalpy [1] [kcal/mol] | Tm [2] [°C]
1 | GCCCTCGAAAGAGTGGC ((((((....))).))) | -31.9 | 58.5
2 | GCCCTGCGAAAGCACTGC ((..(((....)))..)) | -6.98 | 24.6
3 | GCCCTGCGAAAGCAGGC (((.(((....)))))) | -8.08 | 65.1
4 | GCCCTGCGAAAGCCGAGC ((.(.((....)).).)) | -11 | 34.5
5 | GCCCTGCGAAAGCCGTGC ((.(.((....)).).)) | -11.6 | 31.7
6 | GCCCTGCGAAAGCCTGGC (((..((....))..))) | -16.2 | 45.5
7 | GCCCTGCGAAAGCGGCGC ((.(.((....)).).)) | -15 | 62
8 | GCCCTGCGAAAGCTTGGC (((..((....))..))) | -23 | 50.6
9 | GCCCTGGGAAACCAGAGC ((.((((....)))).)) | -28.7 | 45.5
10 | GCCCTGGGAAACTAGGGC (((((.(....).))))) | -44.5 | 55.3
11 | GCCCTTGCGAAAGCAGGC (((..(((....)))))) | -14.7 | 43.8
12 | GCCCTTGGAAACAAAGGC (((.(((....))).))) | -28.2 | 35.3
13 | GCCCTTTCGAAAGAAGGC (((..(((....)))))) | -33.3 | 37.6
14 | GCCGAACGAAAGTTTGGC (((.(((....))).))) | -35.2 | 66
15 | GCCGACCGAAAGGTGGGC (((.(((....))).))) | -34.4 | 67.4
16 | GCCGACGAAAGTCCGGGC ((((((....)))..))) | -24.4 | 53
17 | GCCGACGAAAGTCGAGGC ((((((....)))..))) | -16.5 | 59.5
18 | GCCGACGAAAGTCTCGGC ((((((....)))..))) | -37.1 | 52
19 | GCCGACGGAAACACCGGC ((((..(....)..)))) | -20.4 | 43.9
20 | GCCGAGCCGAAAGGCGGC (((..(((....)))))) | -12.7 | 68.7
21 | GCCGAGCGAAAGCATGGC (((..((....))..))) | -28.1 | 64
22 | GCCGAGCGAAAGCCAGGC (((..((....))..))) | -24 | 62.7
23 | GCCGAGCGAAAGCTCCGC ((.((((....)))).)) | -18 | 55.7

Row | Sequence | folding enthalpy [1] [kcal/mol] | Tm [2] [°C]
24 | GCCGAGCGAAAGCTGTGC ((..(((....)))..)) | -15.2 | 41.2
25 | GCCGATGGAAACATCAGC ((.((((....)))).)) | -24.5 | 41.5
26 | GCCGATGGAAACGTCGGC (((((.(....).))))) | -44.9 | 62.7
27 | GCCGCAGGAAACTGCGAC (.(((((....))))).) | -13.1 | 48.8
28 | GCCGCCCCGAAAGGGGGC (((..(((....)))))) | -6.87 | 67.5
29 | GCCGCCGAAAGGCGCGGC ((((((....)))..))) | -11.2 | 69.3
30 | GCCGCCGAAAGGCTGGGC ((((((....)))..))) | -20.4 | 64.8
31 | GCCGCGCGAAAGCGATGC ((..(((....)))..)) | -15.2 | 45.3
32 | GCCGCGCGAAAGCGCCGC ((.((((....)))).)) | -16.6 | 59.7
33 | GCCGCGCGAAAGCTCTGC ((.(.((....)).).)) | -10.9 | 30.7
34 | GCCGGAGGAAACCCCAGC ((.((.(....).)).)) | -6.86 | 16.8
35 | GCCGGAGGAAACCCCGAC (.(((.(....).))).) | -6.74 | 30.2
36 | GCCGGCGAAAGCCTGGC ((((((....))).))) | -24.8 | 68.8
37 | GCCGGCGGAAACACCGGC (((((.(....).))))) | -44.1 | 66.8
38 | GCCGGGCGAAAGCCACGC ((..(((....)))..)) | -12.7 | 50
39 | GCCGGGCGAAAGCCATGC ((..(((....)))..)) | -14.4 | 42.4
40 | GCCGGGGCGAAAGCCGGC (((..(((....)))))) | -20 | 69
41 | GCCGGTCGAAAGACGGC (((.(((....)))))) | -30.1 | 67.6
42 | GCCGGTCGAAAGACTGGC (((.(((....))).))) | -32 | 68.3
43 | GCCGGTGGAAACATCGGC ((((.((....)).)))) | -45.8 | 58.9
44 | GCCGGTGGAAACGCTGGC (((.(.(....).).))) | -40.9 | 50.8
45 | GCCGGTTCGAAAGAAGGC (((..(((....)))))) | -22.8 | 38.8
